The subject of data set [1] is HDAC (HeLa cell nuclear extract). The experiment in a line: In vitro HDAC inhibition fluorescence assay. Type of data set: biochemical, human. To be noted: read-out: HeLa cell nuclear extract IC50, substrate Boc-Lys(acetyl)-AMC, mean of three experiments. In outline:
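HeLa nuclear extract preincubated with test compound at several concentrations, 10 min at 37°C. Boc-Lys(acetyl)-AMC then added and incubated 30 min at 37°C. Reaction stopped with developer containing trypsin and trichostatin A. Fluorescence read 20 min later (ex 390/em 460 nm). Inhibition calculated relative to control wells. IC50 obtained by regression of concentration against inhibition ratio.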

The test system of data set [2] is H7402 cells. The experiment in a line: In vitro antiproliferative assay. Type of data set: cell-based. To be noted: Homo sapiens, H7402, 48 h, read-out: H7402 IC50. In outline:
(§1)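 Cells kept in RPMI-1640 with 10% FBS at 37°C, 5% CO2. Passaged into plates the day before dosing and grown at least 4 h before test compound was added. Exposure was 48 h, then 0.5% MTT for 4 h. Formazan was dissolved in DMSO for 15 min and absorbance read at 570 nm. Inhibition was taken relative to control wells, and IC50 was obtained by regression of concentration versus inhibition ratio.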

The subject of data set [3] is U937 cells. Kind of data set: In vitro antiproliferative assay. To be noted: Homo sapiens, U-937, 48 h, read-out: U937 IC50. Type of data set: cell-based. In outline: as §1
Data set [4] concerns U937 xenograft. The experiment in a line: In vivo antitumor assay in U937 xenograft model. The arrangement: species or system male athymic nude mice (BALB/c-nu). In outline:
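U937 cells were injected subcutaneously into the right flank of male BALB/c-nu mice aged 5–6 weeks. After about 10 days, at roughly 100 mm3, mice were randomized six per group. Dosing was oral, 100 mg/kg daily for 12 days, with controls given an equal volume of PBS. Calipers were used every 3 days, V = ab2/2, and RTV = Vt/V0. Body weight was tracked. Tumors were weighed and organs inspected at necropsy. Analysis used a two-tailed t-test, P<0.05.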

For data set [5], the system named is KG-1 cells. Kind of data set: In vitro antiproliferative assay. Type of data set: cell-based. To be noted: Homo sapiens, KG-1, 48 h, read-out: KG-1 IC50. An outline of the steps:
as §1

For data set [6], the system named is U266 cells. Kind of data set: In vitro antiproliferative assay. To be noted: Homo sapiens, U-266, 48 h, read-out: U266 IC50. Type of data set: cell-based. An outline of the steps: as §1
Data set [7] has as its system HCT116 cells. The experiment in a line: In vitro antiproliferative assay. To be noted: Homo sapiens, HCT-116, 48 h, read-out: HCT116 IC50. Type of data set: cell-based. In outline: as §1
Data set [8] concerns HeLa cells. Kind of data set: In vitro antiproliferative assay. To be noted: Homo sapiens, 48 h, read-out: HeLa IC50. Type of data set: cell-based. An outline of the steps: as §1
Data set [9] has as its system HDAC (HeLa cell nuclear extract). To be noted: read-out: HeLa cell nuclear extract IC50; HDAC inhibition; ref Zhang et al.[8]; cited from earlier work.
The mark [10] stands for this setting: U937 xenograft mice, 100 mg/kg once a day orally for 12 days.

Where two headings read alike, the source gives them in different places.

As for `COc1cccc(CN[C@H](C(=O)Nc2ccc(C(=O)NO)cc2)c2ccccc2)c1` [Compound 9d, (S)-N-Hydroxy-4-(2-((3-methoxybenzyl)amino)-2-phenylacetamido)benzamide], the IC50 in data set [1] turned out to be 70 nM; in [2], 3500 nM; in data set [3], 530 nM; in data set [5] it was 900 nM; in data set [6], 980 nM; in [7], 1300 nM. The IC50 in [8] was found to be 5400 nM. The “Relative increment ratio (T/C)” value in data set [4] (U937 xenograft in nude mice, 100 mg/kg once a day orally for 12 days) is on record as 43%. Besides, in data set [4] (setting [10]), the Body weight loss result is on record as “no significant body weight loss”. Moreover, the “Toxic signs in macroscopic analysis of liver and spleen” value in data set [4] (setting [10]) is reported as “no evident toxic signs”. The Oral antitumor activity result in data set [4] (U937 xenograft, 100 mg/kg po, tumor growth curve and final tumor tissue size) was “comparable with SAHA”.

For the compound `O=C(CCCCCCC(=O)Nc1ccccc1)NO` [SAHA, suberoylanilide hydroxamic acid], in data set [9], the IC50 is 146 nM.

As a reminder, the IC50 is the concentration at which inhibition is half-maximal.

The values above are taken from publication PMC4603714 (Drug Design, Development and Therapy, 2015).
